ChEMBL document CHEMBL3046203, “Bioactivity-guided fractionation and GC/MS fingerprinting of Angelica sinensis and Angelica archangelica root components for antifungal and mosquito deterrent activity” (2009)
Calls of active or inactive are those of the source. No cut-off for these calls is given here.

How the values were obtained:
[1] = tested on: Colletotrichum gloeosporioides; assay: Antifungal activity against Colletotrichum gloeosporioides assessed as as appearance of diffuse zone of inhibition at 2 mM in 2 uL solution by direct bio-autography assay; type: functional, organism-based
[2] = tested on: Colletotrichum acutatum; assay: Antifungal activity against Colletotrichum acutatum assessed as appearance of diffuse zone of inhibition at 2 mM in 2 uL solution by direct bio-autography assay; type: functional, organism-based
[3] = tested on: Anopheles stephensi; assay: Feeding deterrent activity against Anopheles stephensi assessed as proportion of mosquitoes not biting at 25 nmol/cm2 cloth relative to untreated control; type: functional
How it was run: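 Klun and Debboun in vitro module assay with mated nulliparous An. stephensi females (Delhi strain, 5-15 d old), given water only for 24 h before testing. Compounds were applied in ethanol to organdy cloth at 25 nmol/cm2 against an ethanol-treated control cloth. Conditions were 24-26 °C and 24-51% RH, 1300-1600 h, with 100 females (20 replicates). The proportion not biting was scored.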

[4] = tested on: Aedes aegypti; assay: Feeding deterrent activity against Aedes aegypti liverpool assessed as proportion of mosquitoes not biting at 25 nmol/cm2 cloth relative to untreated control; type: functional
How it was run: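 In vitro Klun and Debboun module assay with mated nulliparous Ae. aegypti females (red eye Liverpool strain, 5-15 d old), denied water for 24 h before testing. Treatments in ethanol were applied to organdy cloth at 25 nmol/cm2, with an ethanol-treated cloth as control. Testing ran at 24-26 °C and 24-51% RH, 1300-1600 h, using 85 females (17 replicates). Read-out was the proportion not biting.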

[5] = tested on: Colletotrichum gloeosporioides; assay: Antifungal activity against Colletotrichum gloeosporioides assessed as as appearance of diffuse zone of inhibition at 2 mM in 2 uL solution by direct bio-autography assay1; type: functional, organism-based

| Structure (SMILES) | growth inhibition (GI) [1] | growth inhibition (GI) [2] | Ratio [3] | Ratio [4] | growth inhibition (GI) [5] |
| --- | --- | --- | --- | --- | --- |
| CO/C=C(/C(=O)OC)c1ccccc1Oc1cc(Oc2ccccc2C#N)ncn1 | Active | Active | – | – | – |
| CC1=CCC[C@@H]2[C@@](C)(CC=O)[C@H](C)CC[C@@]12C [CALLICARPENAL] | – | – | 0.72 | 0.91 | – |
| CCN(CC)C(=O)c1cccc(C)c1 [DIETHYLTOLUAMIDE] | – | – | 0.51 | 0.67 | – |
| CCC/C=C1\OC(=O)C2=C1CCC=C2 [LIGUSTILIDE] | – | – | 0.66 | 0.79 | – |
| Cc1cc(C2CC2)nc(Nc2ccccc2)n1 | Active | Active | – | – | Active |
| CCCCNC(=O)n1c(NC(=O)OC)nc2ccccc21 | Active | Active | – | – | – |
